From PubChem BioAssay
Rows were chosen to be rich in hits. Some 2.3% of all compounds tested hit in one or more screens of this group.
PREPL inhibitor: human PREPL enzyme inhibition; Q4J6C6; recombinant PREPL, fluorescence polarization activity-based probe; inhibition, % at 5.96 µM; actives 0.68% (n = 320,000); AID 2751; in the data active = inhibition above about 43%
PP5 inh: inhibitors of human protein phosphatase 5 (PP5) | P53041 | purified PP5c, OMFP substrate fluorescence | AID 1987 | inhibition, % at 6.7 µM | actives 0.18% (n = 320,000);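 active = inhibition above the campaign's mean inhibition across all tested compounds plus 3 SD, cut at about 9.5% in these data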
Target sequence (P53041 whole entry, looked up): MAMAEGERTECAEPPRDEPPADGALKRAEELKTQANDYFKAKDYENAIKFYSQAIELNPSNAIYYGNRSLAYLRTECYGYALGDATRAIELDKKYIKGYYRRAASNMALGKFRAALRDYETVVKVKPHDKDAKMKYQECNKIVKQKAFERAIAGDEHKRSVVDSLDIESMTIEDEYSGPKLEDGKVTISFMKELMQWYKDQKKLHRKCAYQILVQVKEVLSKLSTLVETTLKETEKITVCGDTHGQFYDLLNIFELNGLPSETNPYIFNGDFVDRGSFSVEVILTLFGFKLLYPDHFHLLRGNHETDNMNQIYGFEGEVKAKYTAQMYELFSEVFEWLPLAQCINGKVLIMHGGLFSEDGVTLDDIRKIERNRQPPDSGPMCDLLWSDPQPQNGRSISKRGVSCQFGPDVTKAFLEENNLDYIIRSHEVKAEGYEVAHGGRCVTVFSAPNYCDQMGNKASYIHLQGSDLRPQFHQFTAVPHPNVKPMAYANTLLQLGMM
UCH37 DUB inh: blocks the human deubiquitinase UCH37; inhibition, % (concentration not given with the values); actives 0.33% (n = 330,000); AID 588478; Q9Y5K5; purified proteasome/UCH37, Ub-AMC cleavage fluorescence;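 active = mean inhibition over replicate wells above about 20%, limit read from the data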
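System: Proteasome-associated human UCH37 deubiquitinase; Input: 0.15 nM proteasome in added enzyme buffer; Also added: Ub-AMC substrate from 1 µM stock; Incubation: 30 min compound-proteasome preincubation then 25 min substrate reaction, room temperature; Detection: fluorescence, ex 355 nm, em 460 nm; Read-out: % inhibition of Ub-AMC cleavage fluorescence; Benchmarks: no-proteasome and no-compound wells.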
PP1 inh: PP1-alpha (human) inhibition in PP5 counter-screen | P62136 | actives 0.9% (n = 320,000) | inhibition, % at 6.7 µM | purified PP1alpha, OMFP fluorescence | AID 2235;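 active = inhibition above the mean inhibition of all tested compounds plus 3 SD, computed separately for each screening campaign, cut at about 15% in these data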
CTSL1 counter: counter-screen for PFM18AAP inhibitors: inhibitors of F. hepatica cathepsin L1; recombinant F. hepatica cathepsin L1, Z-Leu-Arg-MCA fluorescence; inhibition, % at 5.96 µM; actives 0.49% (n = 300,000); AID 1906;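 active = inhibition above the mean of all tested compounds plus 3 SD, set per screening campaign, cut at about 17% in these data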
UBC13 polyUb: human UBC13 polyubiquitination inhibition; P61088; actives 0.47% (n = 330,000); inhibition, % at 20 µM; UBC13 polyubiquitin chain formation, TR-FRET; in the data active = inhibition above about 45%, passing the limit was not always enough
PP1 confirm: confirmation of human PP1 phosphatase inhibitors | shares compounds with PP1 inh | purified PP1alpha, OMFP substrate fluorescence | inhibition, % at 6.7 µM | actives 52% (n = 1,900) | AID 2358;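 active = mean PP1 inhibition above a set limit taken from the earlier primary screen, cut at about 15% in these data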
PP5 counter: counter-screen for PP1 inhibitors: human PP5 phosphatase inhibition. inhibition, % at 6.7 µM. actives 4% (n = 1,900). purified PP5c, OMFP fluorescence. shares compounds with PP1 inh;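 active = mean PP5 inhibition over triplicate wells above about 9.5% taken from the earlier PP1 screen, limit read from the data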
Each line names hits and unclear results; the compound was inactive in the other large screens (follow-up assays come after a bar, where shown).

CC(C)c1ccc2oc(-c3ccc(NC(=O)c4ncn[nH]4)cc3)nc2c1	none
COc1ccc(CNC(=O)CC(C)=NNC(=O)C(c2ccccc2)c2ccccc2)cc1	none (no result: PREPL inhibitor, PP5 inh, PP1 inh, CTSL1 counter, UBC13 polyUb)
O=C(N/N=C/c1cc([N+](=O)[O-])cc([N+](=O)[O-])c1O)/C(=C\c1cccs1)NC(=O)c1ccccc1	PP1 inh 21 (no result: UCH37 DUB inh) | PP1 confirm 30 | PP5 counter inactive
COc1ccc(OC)c(N/C(=N\C(=S)Nc2ccccc2)Nc2nc(C)cc(C)n2)c1	none (no result: PREPL inhibitor, PP5 inh, PP1 inh, CTSL1 counter, UBC13 polyUb)
O=C(COC(=O)/C=C/c1ccccc1)Nc1nnc(-c2ccccc2)o1	PP1 inh 24.4 | PP1 confirm 30.0 | PP5 counter inactive
S=c1[nH]nc(-c2cc(-c3ccccc3)n[nH]2)n1N=Cc1ccc(Br)s1	none (no result: PREPL inhibitor, PP5 inh, PP1 inh, CTSL1 counter, UBC13 polyUb)
Cc1cccc2c1-c1sc(C(=O)Nc3nccs3)cc1CO2	PP1 inh 21.4 | PP1 confirm inactive | PP5 counter inactive
CCCCCCN(C(=O)CCCCCN1C(=O)NC(c2ccc(-c3ccccc3)cc2)C(C(=O)OCc2ccccc2)=C1C)C(C(=O)NCCCC)c1ccc(OCC(=O)OC)c(C(=O)OC)c1 (stereo not drawn)	PP1 inh 37.9 | PP1 confirm 21.2 | PP5 counter inactive
CCc1nnc(NC(=O)CN2CCN(c3cccc(OC)c3)CC2)s1	PP1 inh 33.6 | PP1 confirm inactive | PP5 counter inactive
CCCOc1ccc(C(=O)NC(=S)NNC(=O)c2c(-c3ccccc3)noc2C)cc1	PP1 inh 18.4 | PP1 confirm inactive | PP5 counter inactive
COc1ccc(CC(=O)NN=C(C)c2ccc(Br)s2)cc1	none (no result: PREPL inhibitor, PP5 inh, PP1 inh, CTSL1 counter, UBC13 polyUb)
CC(C)(C)C(=O)ON=C(N)c1c(Cl)cccc1Cl	none (no result: PREPL inhibitor, PP5 inh, PP1 inh, CTSL1 counter, UBC13 polyUb)
Cc1ccc(C)c(OCCn2cc(/C=C(/C#N)C(=O)NCC3CCCO3)c3ccccc32)c1 (stereo not drawn)	PP1 inh 53 | PP1 confirm inactive | PP5 counter inactive
COc1cc(C=NNC(=O)c2ccc(C)nc2)ccc1OC(=O)c1cccc(F)c1	none (no result: PREPL inhibitor, PP5 inh, PP1 inh, CTSL1 counter, UBC13 polyUb)
O=c1cc(-c2ccccc2)[nH]n1-c1ccccc1	none (no result: PREPL inhibitor, PP5 inh, PP1 inh, CTSL1 counter, UBC13 polyUb)
CN(C)N=C/C=C1\CC/C(=C\c2ccc(Br)cc2)C1=O	none (no result: PREPL inhibitor, PP5 inh, PP1 inh, CTSL1 counter, UBC13 polyUb)
O=C(Nc1nnc(-c2ccc(F)cc2)o1)c1cccc([N+](=O)[O-])c1	PP1 inh 18.9 (no result: UCH37 DUB inh) | PP1 confirm 16.5 | PP5 counter inactive
COC(=O)c1ccc(C2/C(=C(/O)c3ccc(OC(C)C)cc3)C(=O)C(=O)N2c2cc(C)on2)cc1 (stereo not drawn)	PP1 inh 19.8 | PP1 confirm inactive | PP5 counter inactive
CCCCC/C(C=NNc1ccc(S(=O)(=O)N2CCOCC2)cc1[N+](=O)[O-])=C\c1ccccc1	none (no result: PREPL inhibitor, PP5 inh, PP1 inh, CTSL1 counter, UBC13 polyUb)
COc1ccc(OC(=NS(=O)(=O)c2ccccc2)c2ccccc2)cc1	none (no result: PREPL inhibitor, PP5 inh, PP1 inh, CTSL1 counter, UBC13 polyUb)
CCCCC[C@H](O)/C=C/[C@@H]1[C@@H](C/C=C\CCCC(=O)OC)[C@@H](O)C[C@H]1O	PP1 inh 46.3 | PP1 confirm 43.1 | PP5 counter inactive
CCCCNC(=O)C(c1ccc(OCC(=O)OC)c(C(=O)OC)c1)N(CCc1c[nH]c2ccccc12)C(=O)CCCCCN1C(=O)NC(c2ccc(-c3ccccc3)cc2)C(C(=O)OCc2ccccc2)=C1C (stereo not drawn)	none (no result: PREPL inhibitor, PP5 inh, UCH37 DUB inh, PP1 inh, CTSL1 counter)
CCC[C@@H](CN[C@@H](CNC)C(C)C)NCCCCc1ccccc1	none
CC1(O)C(=O)C=C2C=C(c3ccc(C#N)cc3)OC=C2C1=O (stereo not drawn)	PP1 inh 35.5 (no result: UCH37 DUB inh) | PP1 confirm 21.4 | PP5 counter inactive
C=CCNC(=O)c1ccc(Cn2c(=S)[nH]c3cc4c(cc3c2=O)OCO4)cc1	PP1 inh 25 | PP1 confirm inactive | PP5 counter inactive
O=C(Nc1nccs1)c1cc2c(s1)-c1ccccc1OC2	PP1 inh 22.6 | PP1 confirm 26.2 | PP5 counter inactive
O=c1cc(-c2ccccc2)[nH]n1-c1nc2ccccc2s1	PP1 inh 18.1 | PP1 confirm inactive | PP5 counter inactive
COc1cc(C(c2c(C(=O)O)[nH]c3ccccc23)c2c(C(=O)O)[nH]c3ccccc23)ccc1OCc1ccccc1	PP1 inh 19 | PP1 confirm 15 | PP5 counter inactive
CC(C)(C)OC(=O)NCCCC[C@H](NC(=O)c1[nH]cnc1C(=O)Nc1ccc(Cl)cc1)C(=O)OC(C)(C)C	none
O=C(Cc1csc(NC(=O)Nc2cccc(Cl)c2)n1)NC1CCCC1	PP1 inh 36.2 | PP1 confirm 42.0 | PP5 counter inactive
CN(C)/C=C1\C(=O)N(c2ccc([N+](=O)[O-])cc2)N=C1c1ccccc1	PP1 inh 22 | PP1 confirm inactive | PP5 counter inactive
